Compound activity deposited in PubChem by Broad Institute.
Shown are actives, neighbours in structure and some others; about 2.3% of the full set was active somewhere.
DENV2 CPE – protects cells from dengue virus 2 cytopathic effect; DENV2-infected cells, cytopathic effect rescue, plate reader; CPE inhibition, % at 9.99 µM; 350,000 tested, 1.7% active; in the data active means CPE inhibition above about 20%, passing the limit was not always enough; tested in BHK-21 cells;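 further: 0% = median of neutral control wells and 100% = median of positive control wells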
PDI inh – PDI (human) enzyme inhibition | P07237 | PDI insulin aggregation turbidity, A650, 90 min | inhibition, % at 10 µM | 350,000 tested, 0.052% active;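 active means mean inhibition across replicates of 30% or more, whatever share of single replicates reach that level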
CFTR F508del cor – CFTR F508del correction in bronchial cells; activity (quench increase), % at 7.58 µM; AID 720511; 350,000 tested, 0.36% active; CFBE cells, YFP halide quenching; stimulated with forskolin plus potentiator P3; % fluorescence drop versus neutral controls;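 active means mean added fluorescence quench of at least 8% versus neutral control, with both replicates also reaching 8%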;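 further: cells transiently co-express mutant CFTR-F508del with the halide-sensitive YFP; corrector assay measuring rescue of mutant channel to the surface after 24 h compound exposure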
ERp5 inh – ERp5 (human) disulfide isomerase inhibition; AID 651711; Q15084; ERp5 insulin aggregation, absorbance 650 nm, 90 min; inhibition, % at 9.99 µM; 350,000 tested, 0.05% active;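 active means mean replicate inhibition above about 25%, with every replicate also reaching it, limit read from the data, passing the limit was not always enough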
Target sequence (Q15084 whole entry, looked up): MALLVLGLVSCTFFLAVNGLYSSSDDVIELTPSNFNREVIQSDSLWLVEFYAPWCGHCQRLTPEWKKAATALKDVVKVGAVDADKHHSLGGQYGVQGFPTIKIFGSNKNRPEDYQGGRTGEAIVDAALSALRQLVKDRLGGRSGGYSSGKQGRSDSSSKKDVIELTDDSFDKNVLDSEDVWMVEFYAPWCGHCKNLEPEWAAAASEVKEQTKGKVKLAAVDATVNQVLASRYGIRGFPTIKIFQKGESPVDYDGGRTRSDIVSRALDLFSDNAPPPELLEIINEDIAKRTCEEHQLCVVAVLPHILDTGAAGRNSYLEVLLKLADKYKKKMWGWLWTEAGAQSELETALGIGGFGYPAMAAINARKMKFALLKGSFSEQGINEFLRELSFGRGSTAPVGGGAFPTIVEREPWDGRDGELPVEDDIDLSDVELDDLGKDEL
Cneo AK release – Cryptococcus neoformans lysis via adenylate kinase release | AID 651654 | lysis activity, % at 15 µM | 360,000 tested, 0.2% active | C. neoformans lysis, adenylate kinase release luminescence, 4 h; normalised: neutral wells 0, clomiphene wells 100;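 active means mean lysis activity across replicates of at least 80%, whatever share of replicates individually reach that level; inactive means mean lysis activity below 80%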
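Schedule: static 4 h at 37 °C with compound, 1 h detection; system: C. neoformans cells; benchmarks: Clomiphene as positive control; buffer or medium: fresh YPD medium; measure: luminescence rise reflecting yeast cell lysis; measured by: luminescent adenylate kinase detection reagent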
C2C12 statin – suppressors of simvastatin-induced myotoxicity in C2C12 myotubes; ATP luminescence, 48 h; scaled: DMSO 0, geranylgeraniol control 100; rescue of ATP level, % at 7.49 µM; 330,000 tested, 0.78% active; AID 602340;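 active means mean ATP rescue above about 67%, or every replicate alone reaching that limit, limit read from the data, passing the limit was not always enough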;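 further: myotubes were challenged with 10 µM simvastatin during compound exposure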
* hit, by the source's call; . = no result given; ! = not confirmed by another sample.

SMILES	DENV2 CPE	PDI inh	CFTR F508del cor	ERp5 inh	Cneo AK release	C2C12 statin
C[C@@H]1CN([C@H](C)CO)C(=O)Cc2cc(NC(=O)CCC(F)(F)F)ccc2O[C@H]1CN(C)Cc1ccc(Oc2ccccc2)cc1	3.4	.	-2.0	.	-1.2	102.3*
CN(CC(=O)Nc1ccc(N2CCOCC2)cc1)CC(=O)Nc1ccccc1C#N	.	-14.7	.	.	6.1	94.8*
C/C(=N/NC(=O)CCC(=O)Nc1cccc(Cl)c1)c1ccc(C)cc1	27.6*	6.7	-0.2	2.8	.	.
O=C(c1cccnc1)N1CCCCN2[C@H](C1)[C@@H](c1ccc(C#Cc3ccccn3)cc1)[C@@H]2CO	-2.2	.	-1.7	-1.1	4.1	-1.0
C[C@@H]1CN([C@H](C)CO)C(=O)c2cccc(NC(=O)Nc3ccccc3)c2O[C@H]1CN(C)CC1CCCCC1	11.9	.	2.6	-4.1	-6.3	14.3
O=C(C[C@@H]1CC[C@@H]2[C@H](COC[C@H](O)CN2C(=O)c2ccc3c(c2)OCO3)O1)NCCN1CCCC1	30.5*	.	0.0	-4.0	.	.
O=C1N2CCCCC1(c1ccccc1)CCCC2	40.0*	.	2.9	5.2	.	.
COc1ccccc1S(=O)(=O)N[C@H]1CC[C@@H](CC(=O)NCc2cc(F)cc(F)c2)O[C@@H]1CO	2.1	.	0.5	11.3	.	.
COc1ccc2c3c([nH]c2c1)[C@@H](CO)N(C(=O)Nc1ccc(F)cc1)CC31CCN(C(=O)c2ccccn2)CC1	3.9	.	2.1	2.4	.	.
C[C@H](CO)N1C[C@H](C)[C@H](CN(C)S(=O)(=O)c2ccc(C(F)(F)F)cc2)OCc2ccccc2-c2ccccc2C1=O	33.1*	.	-3.6	8.0	-1.9	8.3
C[C@H](CO)N1C[C@H](C)[C@H](CN(C)C(=O)c2ccccn2)Oc2ncc(C3=CCCC3)cc2C1=O	0.2	.	1.9	6.8	-3.3	8.8
CCCNC(=O)C[C@@H]1CC[C@@H]2[C@@H](COc3ccc(NC(=O)c4cccc(Cl)c4)cc3C(=O)N2C)O1	.	.	-0.9	.	.	1.6
CS(=O)(=O)N1CC2(C1)[C@@H](c1ccccc1)[C@@H](CO)N2Cc1ccccc1	27.5*	.	0.2	2.9	.	.
CCCN1C[C@H](C)[C@@H](OC)CN(C)C(=O)c2cc(NC(=O)c3cccc(F)c3)ccc2OC[C@@H]1C	-8.7	.	0.1	-0.7	116.6*	-21.9
COc1ccc(-c2ccc(C3[C@H]4CNC[C@@H]3N4S(=O)(=O)c3cccc(OC)c3)cc2)cc1 (stereo partly drawn)	6.6	.	1.0	6.2	.	.
Fc1ccccc1OCCCN1CCOCC1	.	-4.2	.	.	-2.0	169.2*
CCOC(=O)N1CCN(C(=O)CCS(=O)(=O)c2cc3c(cc2Cl)NC(=O)CO3)CC1	23.9*	.	1.3	2.0	-2.7	9.6
CCOc1ccccc1N(CC(=O)N1CCCCCC1)S(=O)(=O)c1ccc(C)cc1	-1.3	-1.2	-3.3	-1.0	0.6	4.7
Cc1ccc(CNS(=O)(=O)CCNC(=O)c2ccc3c(c2)OCO3)cc1	3.8	7.4	1.4	-4.8	-1.9	12.3
C[C@@H]1CN([C@H](C)CO)C(=O)c2cc(-c3ccncc3)cnc2O[C@H]1CN(C)C(=O)NC1CCCC1	4.8	.	-1.0	-0.1	-3.2	-1.5
O=C(O)/C=C/c1cn(-c2ccccc2)nc1-c1ccccc1	8.3	-9.5	-4.3	-1.3	-1.6	89.8*
Cc1cc(C)n2nc(C)c(-c3ccc(Cl)cc3)c2n1	2.4	0.7	0.4	4.6	-4.6	-31.0
C[C@@H]1CCCCO[C@@H](CN(C)Cc2ccc(C(=O)O)cc2)[C@H](C)CN([C@@H](C)CO)C(=O)c2cc(NC(=O)Nc3cccc4ccccc34)ccc2O1	1.4	.	-0.5	-0.6	45.8	.
C[C@H]1CN([C@@H](C)CO)C(=O)c2ccccc2-c2ccccc2CO[C@@H]1CN(C)C(=O)CCC(F)(F)F	.	.	-1.7	.	.	-6.7
CN(C)C(=O)c1cccc(-c2ccc3c(c2)[C@@H]2[C@@H](CCN2C(=O)Cc2ccncc2)[C@@H](CO)N3)c1	104.0*	.	1.8	.	1.5	-19.4
SMILES	DENV2 CPE	PDI inh	CFTR F508del cor	ERp5 inh	Cneo AK release	C2C12 statin
COC(=O)C[C@@H]1OC[C@H](Cc2ccccc2)N1S(=O)(=O)c1ccc(C)cc1	20.6*	.	-2.6	0.7	.	.
C[C@@H]1CN([C@H](C)CO)C(=O)c2cc(-c3cccnc3)cnc2O[C@H]1CN(C)C	.	.	0.4	8.9	41.0	6.8
Cn1nc(C(=O)NNC(=O)CCOc2ccc(C(C)(C)C)cc2)c2ccccc2c1=O	-5.2	1.8	10.1*	-8.1	-1.1	-2.1
C[C@H](CO)N1C[C@H](C)[C@@H](CN(C)C(=O)Nc2cccc3ccccc23)Oc2c(cccc2N(C)C)C1=O	21.4*	.	-4.3	3.0	82.5*	16.0
COC(=O)c1ccc2nc(-c3ccco3)c(Cc3ccsc3)n2c1	68.1*	.	0.3	-8.7	.	.
CNC[C@@H]1Oc2ccc(NS(=O)(=O)c3ccc(F)cc3)cc2C(=O)N([C@H](C)CO)C[C@@H]1C	53.5*	.	-2.6	-1.7	0.3	-6.5
O=C(c1ccco1)N1N=C(c2ccccc2O)CC1c1cccs1 (stereo not drawn)	-7.4	18.4	4.6	3.0	0.5	70.3*
C[C@H]1CN([C@@H](C)CO)C(=O)c2cccc(NS(=O)(=O)c3cn(C)cn3)c2O[C@@H]1CN(C)Cc1ccc(C(=O)O)cc1	6.2	.	-0.7	2.7	0.6	.
C[C@@H]1CN([C@@H](C)CO)C(=O)c2cccc(NC(=O)Nc3ccccc3)c2O[C@H]1CN(C)Cc1ccc(C(=O)Nc2ccccc2N)cc1	0.7	.	-4.4	14.5	-1.3	69.5*
C/C=C/c1ccc2c(c1)O[C@H](CN(C)S(=O)(=O)c1ccccc1)[C@H](C)CN([C@@H](C)CO)S2(=O)=O	-2.6	.	-2.0	-7.7	89.9*	9.8
C[C@@H]1CN([C@@H](C)CO)S(=O)(=O)c2ccc(-c3cccnc3)cc2O[C@@H]1CN(C)C(=O)NC1CCCC1	-4.8	.	1.6	-11.5	59.3	-6.6
CCOc1ccccc1Nc1nc(N)nc(Cl)c1CC	13.6	0.2	1.1	10.9	-2.4	106.6*
N#Cc1cccc(-c2ccc(C3[C@H]4CNC[C@@H]3N4C(=O)Nc3ccc(F)cc3)cc2)c1 (stereo partly drawn)	23.0*!	.	1.1	-1.8	.	.
